KCNQ1 act: human KCNQ1 channel potentiation or activation | CHO-K1 KCNQ1, thallium flux FluxOR fluorescence; hits give high values | B-score at 10 µM | 0.35% of 310,000 active;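 active means fluorescence ratio B-score, a plate-corrected score, at least three library SD, with initial intensity B-score within 5 SD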
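Assay system: CHO-K1 cells stably expressing KCNQ1. Medium: assay buffer for compound exposure, DMSO matched across wells. Timing: 37 °C overnight plating, 90-min dark dye load, 20-min compound pretreatment. Signal: kinetic FluxOR fluorescence, 10 s baseline plus 110 s post-stimulus.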
KCNK9 inh: human KCNK9 channel inhibition; HEK293 KCNK9, FluxOR thallium flux fluorescence; hits give low values; B-score at 10 µM; Q9NPC2; 1.2% of 310,000 active; AID 488922;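 active means ratio B-score over 3 SD below the library mean, with starting fluorescence within 5 SD of its mean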;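 further: negative B-score means less thallium flux so channel inhibition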
hERG rescue: compounds protecting human hERG from proarrhythmic drug block; Q12809; CHO-hERG, FluxOR thallium flux, dofetilide IC70 present; activation (rescue from dofetilide block), less the hit threshold, % at 10 µM; 0.51% of 310,000 active;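 active means activation above the mean of controls blocked by dofetilide plus 5 SD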;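 further: thallium influx through hERG after potassium depolarization seen as dye fluorescence rise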
KCNK3 block: human KCNK3 channel inhibition, primary screen | O14649 | CHO-KCNK3 thallium flux, FluxOR fluorescence; hits give low values | B-score at 10 µM | 0.84% of 340,000 active | AID 602410;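 active means B-score under library mean minus 4 SD, starting fluorescence ratio at most library mean plus 5 SD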;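 further: more negative B-score means stronger inhibition of thallium flux through KCNK3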
Kir21 inh: inhibitors of mouse Kir2.1 inward-rectifier potassium channel | AID 1672 | B-score at 10 µM | P35561 | 0.85% of 310,000 active | HEK293-Kir2.1, FluxOR thallium flux fluorescence; hits give low values;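 active means fluorescence ratio B-score at or below minus 3 SD of library scores, with starting-brightness B-score within 2 SD, cut at about -4.2 in these data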;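 further: channel flux triggered by added potassium and thallium sulfate stimulus; B-score of peak minus minimum fluorescence over baseline after thallium stimulus; more negative B-score means stronger Kir2.1 block with less thallium influx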
Target sequence (P35561 whole entry, looked up): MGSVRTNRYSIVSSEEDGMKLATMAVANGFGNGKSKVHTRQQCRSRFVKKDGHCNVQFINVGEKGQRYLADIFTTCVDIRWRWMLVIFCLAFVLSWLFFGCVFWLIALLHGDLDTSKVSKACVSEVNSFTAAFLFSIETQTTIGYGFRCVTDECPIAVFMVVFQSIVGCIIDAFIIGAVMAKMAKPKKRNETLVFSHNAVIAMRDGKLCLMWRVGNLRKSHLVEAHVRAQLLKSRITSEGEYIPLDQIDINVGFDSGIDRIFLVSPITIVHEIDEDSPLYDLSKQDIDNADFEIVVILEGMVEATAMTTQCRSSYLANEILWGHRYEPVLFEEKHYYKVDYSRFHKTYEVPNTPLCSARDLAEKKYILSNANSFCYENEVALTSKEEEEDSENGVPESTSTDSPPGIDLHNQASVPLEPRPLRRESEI
KCNQ1 inh: blocks the human KCNQ1 potassium channel; P51787; CHO-K1 KCNQ1, FluxOR thallium flux fluorescence; hits give high values; B-score at 10 µM; 1.3% of 310,000 active;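 active means compounds whose thallium flux B-score, printed positive for inhibition, exceeds three library SD while starting fluorescence stays within three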;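 further: channel opened by potassium depolarization with thallium stimulus after 20 min compound exposure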
* hit, by the source's call; i = inactive; / = not tested or not shown. An excerpt weighted towards active compounds, which were near 3.7% of everything screened.

SMILES	KCNQ1 act	KCNK9 inh	hERG rescue	KCNK3 block	Kir21 inh	KCNQ1 inh
CCc1cccc(CC)c1NC(=S)N1CC2CC(C1)c1cccc(=O)n1C2 (centres undefined)	i	i	-5.7	i	0.65	i
COc1ccc(OCC#CCN2CCCCCC2)cc1	i	i	-12.7	i	0.55	i
CC(C)(C)NC(=O)C1CC2CCCCC2CN1 (centres undefined)	i	i	-6.4	i	0.63	i
COc1ccc(C2SCC(=O)Nc3c2c(C)nn3-c2ccccc2)cc1 (centres undefined)	i	i	-5.7	i	0.62	i
O=C(c1ccc(Cl)cc1)C1CCCN(Cc2cccc3ncccc23)C1 (centres undefined)	i	i	-27.3	i	-1.79	i
CCC1CCC(C)N(N=O)C1 (centres undefined)	/	/	/	i	/	/
COc1cccc(NP(=O)(Oc2ccc(Cl)cc2)Oc2ccc(Cl)cc2)c1	i	-6.75*	-3.8	i	0.64	i
c1ccc(-c2cc(-c3ccccc3)[n+](-c3ccccc3)c(-c3ccccc3)c2)cc1	i	i	-35.3	-10.2*	-6.36*	13*
CCCCCn1c(=O)c(C(=O)Nc2ccccn2)c(O)c2ccccc21	i	-7.39*	-4.1	i	0.24	i
O=C(CCCc1ccccc1)NCCc1cnc[nH]1	i	i	-6.8	i	-0.45	i
c1ccc2c(CNC3CCCCC3)c[nH]c2c1	i	-7.06*	-8.3	/	0.01	i
O=c1cccc2n1CC1CC2CN(Cc2c(F)cccc2Cl)C1 (centres undefined)	i	i	-6.5	i	-0.73	i
CC(=O)c1ccc(NC2=NCCCS2)cc1	i	i	-6.1	i	0.27	i
COc1c(C=C2C(=O)NC(=O)NC2=O)c(CCN(C)C(=O)c2ccccc2)cc2c1OCO2	i	i	-8.8	i	-4.51*	i
CSc1cccc(NP2(=O)OCC(C)([N+](=O)[O-])CO2)c1 (centres undefined)	/	/	/	i	/	/
c1ccc(CC(NCc2ccco2)c2ccccc2)cc1 (centres undefined)	i	i	-15.2	i	-3.82	6*
CCCC(=O)NC(Oc1ccc(OC)cc1)C(Cl)(Cl)Cl (centres undefined)	i	i	-6.5	i	-5.67*	i
CC(NCc1ccccc1Cl)C(O)c1ccccc1 (centres undefined)	i	i	-5.8	i	-5.65*	i
OCCCCO	/	/	/	i	/	/
C[C@]12CCC3C(CC[C@H]4[C@@H](O)[C@H](O)CC[C@]34C)C1CCC2=O (some centres undefined)	/	/	/	i	/	/
C/C(=N\NP(=S)(c1ccccc1)c1ccccc1)c1ccc(O)cc1O	i	i	-11.2	i	-0.1	i
Cc1cc(-c2ccccc2)cc(-c2ccccc2)[n+]1CCc1ccccc1	i	-8.03*	-25.7	i	-6.92*	8*
O=C1NC(=O)N(Cc2ccccc2Cl)C(=O)/C1=C/N1CCOCC1	i	i	8.0*	i	-0.82	i
CC/C(=N\NC(=O)c1ccccc1)c1c(O)n(C2CCCCC2)c(=O)[nH]c1=O	i	i	-14.0	i	1.14	7*
ClCCOCCCl	/	/	/	i	/	/
SMILES	KCNQ1 act	KCNK9 inh	hERG rescue	KCNK3 block	Kir21 inh	KCNQ1 inh
COc1ccc(CNCCc2c(C)[nH]c3ccc(OC(F)(F)F)cc23)c(OC)c1	i	i	-20.5	i	-6.88*	i
OC(Cn1c2ccccc2c2ccccc21)C[n+]1cccc2ccccc21 (centres undefined)	i	i	-4.7	i	-5.16*	i
Cn1c(O)c(/C=N/N2CCOCC2)c(=O)n(C)c1=S	i	i	-2.5	i	-0.64	i
CCC(=O)Nc1ccc(Cl)c(Cl)c1	/	/	/	i	/	/
C=C(C)[C@@H]1C2C(=O)O[C@H]1[C@H]1OC(=O)[C@@]34OC3C[C@]2(O)[C@@]14C (some centres undefined)	/	/	/	i	/	/
CC(CCN1CC1)=NNC(=O)Nc1cccc2ccccc12	/	/	/	i	/	/
CCOc1cccc(CNCCc2c(C)[nH]c3ccc(OC(F)(F)F)cc23)c1O	i	i	-20.6	i	-13.1*	12*
COc1ccc(CN2CCCC(C(=O)c3ccc(Cl)cc3)C2)c(O)c1 (centres undefined)	i	i	-2.8	i	-10.5*	i
N#CCCCCC#N	/	/	/	i	/	/
CN(C)c1ccc(-[n+]2c(-c3ccccc3)cc(-c3ccccc3)cc2-c2ccccc2)cc1	i	i	-34.9	-9*	-15*	12*
O=C1NC(=O)N(c2cccc(Cl)c2)C(=O)/C1=C\c1ccc(Sc2nc3ccccc3[nH]2)o1	i	i	-9.6	i	-4.75*	i
CC1(C)CN(S(=O)(=O)OCC(Cl)(Cl)Cl)C(=O)N1	i	i	-3.1	i	-0.09	i
Clc1cccc(CNCCc2ccc3c(c2)OCO3)c1	i	i	-7.6	i	0.85	i
CCOc1ccc(-c2cc(C)[n+](CCc3ccc(OC)c(OC)c3)c(-c3ccc(OCC)cc3)c2)cc1	i	i	-27.6	i	-3.16	10*
OC12ONC(c3ccccn3)C1N1CCC2CC1 (centres undefined)	i	i	-6.0	i	-1.15	i
O=C1N(c2nncs2)CCN1[N+](=O)[O-]	i	i	-7.8	i	-0.29	i
COCCNCCOc1ccc(C(C)(C)c2ccccc2)cc1	i	i	-4.3	i	-11.6*	i
CCCCCCCSc1cc(OC)c(CCNC)cc1OC	i	i	-13.7	i	-9.82*	i
CCN(CC)C(=O)c1ccc(NC(=O)COc2ccc(-c3nn(C)c(=O)c4ccccc34)cc2)cc1	i	i	-10.6	i	-0.3	i
CCn1c(O)c(C=Nc2ccc(N3CCOCC3)cc2)c(=O)n(CC)c1=S	i	i	-19.1	i	-0.69	7*
COC(=O)C1=C(c2c(C)noc2C)C[C@@H]2CC[C@H]1N2C(=O)NCCNC(C)=O	/	/	/	i	/	/

Assay outcomes: PubChem, Johns Hopkins Ion Channel Center
